# Source: PubChem (several laboratories)
# This is a sample that favours compounds with a hit; in the whole collection about 2.2% have one here.
# Jurkat NFkB inh: inhibitors of the PMA/ionomycin-induced NF-kB reporter in Jurkat cells; 330,000 compounds, 0.53% hits; PMA/ionomycin-induced NF-kB luciferase reporter, luminescence; inhibition, % at 4 µM; in the data active = inhibition above about 50%
# FGF22 binding: FGF22 (human) thermal shift binding | Q9HCT0 | 340,000 compounds, 1.5% hits | AID 651658 | recombinant FGF22 thermal shift, SYPRO orange fluorescence; percent of sucrose octasulfate shift, DMSO zero | activity (Tm shift, normalised), % at 9.99 µM;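 active = mean Tm shift, scaled 0 neutral to 100 positive control, at about 1.3% or above, every replicate too, limit read from the data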
# Target sequence (Q9HCT0 whole entry, looked up): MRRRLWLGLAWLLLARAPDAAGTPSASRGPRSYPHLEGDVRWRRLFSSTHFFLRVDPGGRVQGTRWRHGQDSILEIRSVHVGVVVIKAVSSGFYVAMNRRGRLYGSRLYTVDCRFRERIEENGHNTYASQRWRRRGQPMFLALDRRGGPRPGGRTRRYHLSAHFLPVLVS
# NR2E3 ag-1: activates human NR2E3 receptor; Q9Y5X4; CHO-S Gal4-NCOR/VP16-NR2E3 two-hybrid, luciferase; inhibition of corepressor binding, % at 3.98 µM; 360,000 compounds, 0.35% hits; AID 602229;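 active = inhibition above the mean of all tested compounds plus 3 SD, cut at about 70% in these data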;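 also: higher means lower luciferase signal from less NR2E3 corepressor binding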
# NR2E3 ag-2: NR2E3 (human) agonism; Q9Y5X4; GST-NR2E3/biotin-RetCOR TR-FRET, 1536-well; inhibition of corepressor binding, % at 4.78 µM; 320,000 compounds, 0.12% hits;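 active = percent inhibition above the cutoff of mean plus 3 SD of all tested compounds, set per screening campaign, cut at about 20% in these data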
#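 Material: NR2E3–RetCOR corepressor complex | Quantity: 1.35 nM GST-tagged NR2E3 final | Schedule: 5 h at 4 °C | Replication: Singlicate compound wells | Reagent: RetCOR corepressor, biotinylated, 7 nM | Controls: Biotin wells as high control, 0.6% DMSO wells as low control | Signal: TR-FRET, Eu(K)-anti-GST donor, streptavidin-D2 acceptor, ex 340, em 617/671 nm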
# 697 NFkB inh: inhibitors of the PMA/ionomycin-induced NF-kB reporter in 697 B cells | AID 435022 | 697 B-cell NF-kB luciferase reporter, 16 h | inhibition, % at 4 µM | 330,000 compounds, 0.33% hits; in the data active = inhibition above about 35%
# miR122 inh: miR-122 inhibition in Huh7 cells; Huh7 miR-122 Renilla luciferase sensor, 48 h; neutral wells = 0, positive control = 100; activation (reporter increase), % at 12.5 µM; 340,000 compounds, 0.3% hits; AID 602342;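 active = mean replicate activation score at least 90 and every replicate individually at or above 90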;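 also: higher luciferase means less miR-122 activity so hits act as miR-122 inhibitors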
# Hits are given with their value; n = inactive; x = not tested or not shown; [ ] = another dose, or the depositor's remark.
SMILES,Jurkat NFkB inh,FGF22 binding,NR2E3 ag-1,NR2E3 ag-2,697 NFkB inh,miR122 inh
COc1ccc(-c2csc(NC(=O)CN3C(=O)C4CC=CCC4C3=O)n2)cc1 (configuration not stated),n,n,n,n,n,n
C=CCN1C=C(C(C)=O)C(=O)CC1,x,n,n,x,x,n
O=C(NCc1ccccc1)c1ccc(C(=O)NCc2ccccc2)cc1,x,n,n,x,x,x
O=C(CC1C(=O)N(c2ccc(Cl)cc2)C(=S)N1CCc1ccncc1)Nc1ccc(F)cc1 (configuration not stated),n,2.3,n,n,n,n
COCCn1c(SCc2ccc(C(=O)OC)o2)nc2ccccc2c1=O,n,x,n,n,n,n
Cc1cc(CNC(=O)Cc2ccccc2)c2ccccc2n1,n,n,n,n,n,n
C[C@@H]1CCCCO[C@H](CN(C)S(=O)(=O)c2ccc(F)cc2)[C@@H](C)CN([C@@H](C)CO)C(=O)c2cc(NS(=O)(=O)c3ccc(F)cc3)ccc2O1,x,n,x,x,x,n
COc1ccc(S(=O)(=O)N(C)C[C@@H]2Oc3c(NC(=O)NC4CCCCC4)cccc3C(=O)N([C@H](C)CO)C[C@H]2C)cc1,x,n,x,x,x,n
COc1ccccc1NC(=O)N[C@@H]1CC[C@@H](CC(=O)N[C@@H](C)c2ccccc2)O[C@H]1CO,x,n,x,x,x,x
COc1cc(/C=C/c2cc[n+](C)cc2)ccc1OCC(=O)Nc1ccccc1,n,n,n,n,n,x
COC(c1ccccc1)c1nnc(CCC(=O)N(C)CCc2ccccc2)o1 (configuration not stated),n,44,n,n,n,x
COc1cc(C(=O)NC(=S)N(CCC#N)Cc2cccnc2)cc(OC)c1OC,n,n,n,x,n,n
C[C@@H]1CN([C@@H](C)CO)C(=O)c2cccc(NS(=O)(=O)c3ccc(Cl)cc3)c2O[C@H]1CN(C)S(=O)(=O)c1ccc(F)cc1,x,n,x,x,x,n
Cc1oc(-c2cccc(Cl)c2)nc1CS(=O)(=O)CC(=O)NCc1ccco1,n,1.5,n,n,n,n
CCCc1cc2c(=O)c(-c3cscn3)c(C(=O)OCC)oc2cc1O,n,43,n,n,n,n
COc1cc(CN(C)C(=O)C(=O)c2c[nH]c3ccccc23)ccc1O,x,n,n,x,x,146
C[C@H]1CN([C@@H](C)CO)C(=O)c2cc(C#CC3CCCCC3)cnc2O[C@H]1CN(C)Cc1cccnc1,x,n,x,x,x,n
COc1ccc(/C=C(\C#N)C(=O)OCC(=O)NC2CC2)cc1,n,43.8,n,n,n,x
NNC(=O)c1ccccc1-n1cccc1,n,43.1,n,n,n,n
CCN(CC)CCNC(=O)c1ccc(NC(=O)/C=C/c2ccc3ccccc3n2)cc1,n,1.6,n,x,n,n
C[C@@H]1CN([C@@H](C)CO)C(=O)Cc2cc(NC(=O)NC3CCCCC3)ccc2O[C@@H]1CN(C)C(=O)Nc1cccc2ccccc12,x,n,x,x,x,n
CCOc1ccc(Cl)cc1S(=O)(=O)NC1CCCC1,n,n,n,n,n,114
Cc1cnc(C(=O)OCC(=O)c2cc(C)n(C)c2C)cn1,n,43,n,n,n,n
COCc1[nH][nH]c(=O)c1/C=N/N1CCOCC1,n,43.8,n,n,n,x
COc1ccccc1CNc1nc(NC(C)C)nc2ccsc12,x,n,n,x,x,n
COc1ccc(F)cc1S(=O)(=O)NC1CCCCCC1,n,x,n,n,n,105
O=C(NCC(=O)N1CCN(c2ncccn2)CC1)c1ccc(F)cc1,n,n,n,n,n,x
CCOC(=O)c1cnc2nc(C)nn2c1N,n,43.4,n,n,n,n
CCOc1cc(S(=O)(=O)NCCc2ccccc2C)c(OCC)cc1-n1cnnn1,n,x,n,n,n,125.6
